Reference: ChEMBL document CHEMBL5260818, “Anti-influenza activity of diazaadamantanes combined with monoterpene moieties” (Bioorg Med Chem Lett, 2017)

Assays:
[1] = Selectivity index, ratio of CC50 for cytotoxicity against MDCK cells to IC50 for antiviral activity against Influenza A virus A/Puerto Rico/8/34 (H1N1) infected in MDCK cells assessed as inhibition of viral growth; assay type: toxicity, cell-based; conditions: dog, read-out: Ratio CC50/IC50
Method in brief: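 SI is CC50 (MTT, uninfected MDCK, 48 h) divided by IC50 (hemagglutination titre of progeny virus from MDCK cells infected at moi 0.01 after 1 h compound pre-incubation), both from triplicate concentration series.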

[2] = Cytotoxicity against MDCK cells incubated for 48 hrs by MTT assay; assay type: toxicity, cell-based, Canis lupus familiaris; conditions: dog
Method in brief: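 Uninfected MDCK cells were exposed to the dissolved compounds for 48 h at 36 °C, 5% CO2. Cells were washed twice with PBS, then given MTT ([…] in PBS) for 1 h. Formazan was dissolved in DMSO and OD read at 535 nm against concentration. Three parallels per concentration, and CC50 was calculated.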

Influenza A virus [3] = assay: Antiviral activity against Influenza A virus A/Puerto Rico/8/34 (H1N1) infected in MDCK cells assessed as inhibition of viral growth preincubated with cells for 1 hrs followed by compound addition and measured after 24 hrs by TCD titration based assay; assay type: functional, organism-based
Method in brief: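 Compounds dissolved in DMSO and diluted in MEM with 1 μg/ml trypsin, then added to MDCK cells for 1 h at 36 °C before infection (moi 0.01). Cultures were kept 24 h at 36 °C, 5% CO2. Supernatant virus progeny was grown in MDCK cells for 48 h, then titred by hemagglutination. Each concentration was run in triplicate, and IC50 was calculated.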

Influenza A virus [4] = assay: Antiviral activity against Influenza A virus A A/California/07/09 (H1N1)pdm09; assay type: functional, organism-based

Q: Which selectivity ratio [1] does the source give for `CC1=CC[C@@H](CC2N3CC4(C)CN2CC(C)(C3)C4=O)C1(C)C` (stereo partly specified) here?
A: Its selectivity ratio is under 2.

Q: And the CC50 at 48 h [2]?
A: Its CC50 at 48 h is 533 µM.

Q: What about the IC50 (Influenza A virus [3]) of the same compound?
A: Its IC50 is over 331 µM.

Q: With `CC(=O)[C@@H]1C[C@H](CC2N3CC4(C)CN2CC(C)(C3)C4=O)C1(C)C` (stereo partly specified) as the compound, how does the CC50 at 48 h [2] read?
A: The CC50 at 48 h was over 943 µM.

Q: What about the IC50 (Influenza A virus [3]) of the same compound?
A: Its IC50 is over 943 µM.

Q: Which results are given for `CC(C)=CCC/C(C)=C\CNC1C2(C)CN3CN(C2)CC1(C)C3` (stereo unspecified)?
A: CC50 at 48 h [2]: > 1040 µM; IC50 (Influenza A virus [3]): > 1040 µM

Q: Which selectivity ratio [1] does the source give for `CC(CCCC(C)(C)O)CCNC1C2(C)CN3CN(C2)CC1(C)C3` (stereo unspecified) here?
A: The selectivity ratio was 7.

Q: What about the CC50 at 48 h [2] of the same compound?
A: Its CC50 at 48 h is 979 µM.

Q: And the IC50 (Influenza A virus [3])?
A: The IC50 was 134 µM.

Q: Which results are given for `CC(N)C12CC3CC(CC(C3)C1)C2` (stereo unspecified) [RIMANTADINE]?
A: selectivity ratio [1]: 8; IC50 (Influenza A virus [3]): 42 µM

Q: With `CC(C)=CCCC(C)CCNC1C2(C)CN3CN(C2)CC1(C)C3` (stereo unspecified) as the compound, how does the selectivity ratio [1] read?
A: The selectivity ratio was 30.

Q: What about the CC50 at 48 h [2] of the same compound?
A: The CC50 at 48 h was 239 µM.

Q: And the IC50 (Influenza A virus [3])?
A: The IC50 was 8 µM.

Q: With `CC12CN3CC(C)(CN(C1)C3C1=CC(=O)[C@H]3C[C@@H]1C3(C)C)C2=O` (stereo partly specified) as the compound, how does the selectivity ratio [1] read?
A: The selectivity ratio was 8.

Q: What about the CC50 at 48 h [2] of the same compound?
A: The CC50 at 48 h was 907 µM.

Q: What about the IC50 (Influenza A virus [3]) of the same compound?
A: The IC50 was 113 µM.

Q: With `CC(C)=CCCC(C)CC1N2CC3(C)CN1CC(C)(C2)C3=O` (stereo unspecified) as the compound, how does the selectivity ratio [1] read?
A: The selectivity ratio was 3.

Q: What about the CC50 at 48 h [2] of the same compound?
A: Its CC50 at 48 h is 178 µM.

Q: And the IC50 (Influenza A virus [3])?
A: Its IC50 is 66 µM.

Q: With `CC(C)=CCCC(C)CCNC1C2CC3CC(C2)CC1C3` (stereo unspecified) as the compound, how does the IC50 (Influenza A virus [4]) read?
A: Its IC50 is 18 µM.

Q: Which selectivity ratio [1] does the source give for `CC12CN3CN(C1)CC(C)(C3)C2NCC1=CC[C@H]2C[C@@H]1C2(C)C` (stereo partly specified) here?
A: The selectivity ratio was 3.

Q: And the CC50 at 48 h [2]?
A: Its CC50 at 48 h is 196 µM.

Q: What about the IC50 (Influenza A virus [3]) of the same compound?
A: Its IC50 is 64 µM.

Q: Which selectivity ratio [1] does the source give for `CC12CN3CN(C1)CC(C)(C3)C2N` (stereo unspecified) here?
A: The selectivity ratio was over 13.

Q: And the CC50 at 48 h [2]?
A: The CC50 at 48 h was over 1820 µM.

Q: What about the IC50 (Influenza A virus [3]) of the same compound?
A: Its IC50 is 143 µM.

Q: Which CC50 at 48 h [2] does the source give for `CC12CN3CC(C)(CN(C1)C3C1=CC[C@H]3C[C@@H]1C3(C)C)C2=O` (stereo partly specified) here?
A: The CC50 at 48 h was over 1000 µM.

Q: And the IC50 (Influenza A virus [3])?
A: The IC50 was over 1000 µM.

Q: What does the source list for `CC(CCCC(C)(C)O)CC1N2CC3(C)CN1CC(C)(C2)C3=O` (stereo unspecified)?
A: selectivity ratio [1]: 3; CC50 at 48 h [2]: > 904 µM; IC50 (Influenza A virus [3]): 260 µM

Q: With `CC(C)=CCC/C(C)=C\C1N2CC3(C)CN1CC(C)(C2)C3=O` (stereo unspecified) as the compound, how does the selectivity ratio [1] read?
A: Its selectivity ratio is 2.

Q: And the CC50 at 48 h [2]?
A: The CC50 at 48 h was 242 µM.

Q: And the IC50 (Influenza A virus [3])?
A: The IC50 was over 99 µM.
